The record followed here is ChEMBL document CHEMBL3120048 (J Med Chem, 2014).

The source made the active and inactive calls. The rule behind the calls is not given here.

One assay relates to Hepatitis C virus. Put plainly: Antiviral activity against Hepatitis C virus Con1 genotype 1b expressing NS2-NS5B infected in human HuH7 cells after 72 hrs by luciferase reporter gene assay. The class given is functional, organism-based, Hepacivirus hominis. The settings on record: isolate Con1, Huh-7, 72 h. Put shortly:
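Cells carrying a bicistronic luciferase reporter subgenomic replicon (Con1 GT-1b, NS2-NS5B coding region) were incubated with compound for 72 h. Relative luciferase levels were then read with Bright-Glo substrate, and EC50 values were derived from these readings.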

Assay [1] can be described thus: Inhibition of HCV genotype 1b NS5Bdelta21 RNA dependent RNA polymerase expressed in Escherichia coli JM109 (DE3). Set-up: species or system Hepatitis C virus subtype 1b.
Assay [2] is filed under the species Homo sapiens. Put plainly: Inhibition of DNA polymerase-gamma (unknown origin).
In another assay the test system is Enterovirus C. Put plainly: Inhibition of poliovirus RdRp.
Assay [3] addresses DNA polymerase beta (Homo sapiens) (UniProt P06746). Put plainly: Inhibition of DNA polymerase-beta (unknown origin).
The species named for assay [4] is Homo sapiens. Put plainly: Inhibition of DdRp-2 (unknown origin).
Assay [5] is filed under the species Homo sapiens. Put plainly: Inhibition of DNA polymerase-alpha (unknown origin).

In general, EC50 refers to the concentration needed to bring the measured effect to its halfway point. By IC50 is commonly meant the concentration that inhibits the measured activity by half. In the assay with Hepatitis C virus, `CCOc1cc(NC(=O)C2(NC(=O)c3ccc4c5c(n(C)c4c3)CCCC53CCCCC3)CCC2)ccc1/C=C/C(=O)O` came in with an EC50 of 0.094 µM. Besides, the IC50 in assay [1] worked out at 0.46 µM.

With `Cn1c(C2(NC(=O)c3ccc4c5c(n(C)c4c3)CCCC53CCCCC3)CCC2)nc2ccc(/C=C/C(=O)O)cc21`, it took 0.049 µM to reach a half-maximal effect with Hepatitis C virus (EC50). This compound also had an IC50 in assay [1] of 0.18 µM. Regarding `C[C@@H](NC(=O)c1ccc2c(n1)nc(-c1ccoc1)n2C1CCCCC1)C(=O)Nc1ccc(/C=C/C(=O)O)cc1`, in assay [1], the IC50 was 0.33 µM. The same measure, in the same setting: next, `C[C@@H](NC(=O)c1ccc2c(c1)nc(-c1ccoc1)n2C1CCCCC1)C(=O)Nc1ccc(/C=C/C(=O)O)cc1`: 0.088 µM.

The compound `Cc1cc2c(cc1C(=O)N[C@H](C)C(=O)Nc1ccc(/C=C/C(=O)O)cc1)nc(-c1ccoc1)n2C1CCCCC1` gave an IC50 in assay [1] of 4 µM. This IC50 is about 45-fold higher than that of the compound before. `O=C(O)COc1ccc2[nH]cc(C[C@H](NC(=O)c3ccc4c(c3)nc(-c3ccoc3)n4C3CCCCC3)C(=O)O)c2c1` returned an EC50 with Hepatitis C virus of 65 µM. As for `Cn1c(C2(NC(=O)c3ccc4c(C5CCCC5)c(-c5ncc(Br)cn5)n(C)c4c3)CCC2)nc2ccc(/C=C/C(=O)O)cc21` [DELEOBUVIR], the inhibition entry (in the assay filed under Homo sapiens [2]; in the assay with Enterovirus C; in assay [3]; in the assay listed under Homo sapiens [4]; in the assay listed under Homo sapiens [5]) was “inactive” each time. For the same compound, it took 0.05 µM to reach half-maximal inhibition in assay [1] (IC50). With `Cc1c(C(=O)N[C@H](C)C(=O)Nc2ccc(/C=C/C(=O)O)cc2)ccc2c1nc(-c1ccoc1)n2C1CCCCC1`, the IC50 in assay [1] is 0.89 µM. Compound `Cn1c2c(c3ccc(C(=O)O)cc31)C1(CCCCC1)CCC2` had an EC50 in the assay with Hepatitis C virus above 11 µM. The IC50 in assay [1] was 16 µM. On the same counts, the results for `Cn1c(C2(NC(=O)c3ccc4c5c(n(C)c4c3)CCCC53CCCCC3)CCC2)nc2cc3cc(C(=O)O)sc3cc21` are 0.038 µM and 0.35 µM. For `O=C(O)/C=C/c1ccc(NC(=O)C2(NC(=O)c3ccc4c(c3)nc(-c3ccoc3)n4C3CCCCC3)CCNCC2)cc1`, the EC50 with Hepatitis C virus is 5 µM. The same compound displayed an IC50 in assay [1] of 0.043 µM. On the same counts, the results for `COc1ccc2c(c1)OCCn1c-2c(C2CCCCC2)c2ccc(C(=O)NC3(C(=O)Nc4ccc(/C=C/C(=O)O)cc4)CCC3)cc21` are 0.004 µM and 0.56 µM.

On to `Cn1c(C(=O)O)cc2cc(NC(=O)C3(NC(=O)c4ccc5c(c4)nc(-c4ccoc4)n5C4CCCCC4)CCCNC3)ccc21` (single isomer, unassigned; enantiomer 1), for which the IC50 in assay [1] stood at 1.3 µM. Regarding `Cn1c(C(=O)O)cc2cc(NC(=O)C3(NC(=O)c4ccc5c(c4)nc(-c4ccoc4)n5C4CCCCC4)CCCNC3)ccc21` (single isomer, unassigned; enantiomer 2), 0.084 µM corresponded to half-maximal inhibition in assay [1] (IC50). This IC50 is about 15-fold lower than that of the compound before.

In turn, `Cn1c(C(=O)O)cc2cc(NC(=O)C3(NC(=O)c4ccc5c(c4)nc(-c4ccoc4)n5C4CCCCC4)CCNCC3)ccc21` yielded an IC50 in assay [1] of 0.055 µM.
